Data: ChEMBL document CHEMBL5705906 (Nat Commun, 2017)
Activity calls are given as the source filed them. The calls are words filed in the database; no cut-off is given here.

Columns and labels:
[1] = test system: BaF3; assay: Inhibition of EGFR-T790M/del19 mutant in mouse BaF3 cells assessed as inhibition of Akt phosphorylation at 10 to 1000 nM incubated for 6 hrs by Western blotting analysis; format: cell-based; details: dose 10-1000 nM
Procedure, shortened: (§1)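 Ba/F3 cells carrying the stated EGFR mutant were made IL-3-independent after 1 week of 7 µM blasticidin selection. They were grown in low-glucose DMEM with 10% FBS and exposed to inhibitor for 6 h. Cells were washed in cold PBS, lysed in SDS buffer (100 mM Tris, 1% SDS, 10% glycerol) and boiled 5 min. Protein was measured by BCA, run on SDS-PAGE, transferred to PVDF, blocked in 5% BSA or milk/TBS-T, and immunoblotted.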

[2] = test system: PC-9; assay: Anti-tumor activity against human PC-9 cells expressing EGFR-C797S/T790M/del19 mutant xenografted in Balb-c nu/nu mouse assessed as decreased tumor growth at 75 mg/kg, po administered for 60 days and measured twice weekly in presence of panitumumab; format: functional, organism-based; details: time 60.0 day
Procedure, shortened: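 PC9 EGFR-C797S/T790M/del19 xenografts in Balb-c nu/nu mice, randomized at ~200 mm³. […] Tumour volume 0.5×length×width² measured twice weekly. Survival by Kaplan-Meier. N = 6. Mann-Whitney U test at days 16 and 23.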

[3] = test system: A-431; assay: Anticancer activity against human A-431 cells assessed as reduction in cell viability at IC50 concentration incubated for 72 hrs by CellTiter-Glo assay; format: functional, cell-based
Procedure, shortened: (§2)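 Three-day CellTiter-Glo viability assay. Cells exposed to compound across a 10-dose range of 0.3 nM to 10 µM for 72 h. IC50 from nonlinear sigmoidal dose-response fit.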

[4] = test system: BaF3; assay: Inhibition of EGFR-del19 mutant in mouse BaF3 cells assessed as inhibition of Akt phosphorylation at 10 to 1000 nM incubated for 6 hrs by Western blotting analysis; format: cell-based; details: dose 10-1000 nM; procedure, shortened: as §1
[5] = Toxicity against SCID-beige mouse xenografted with human MGH121 cells expressing EGFR-C797S/T790M/del19 mutant assessed as change in body weight at 75 mg/kg, po administered for 40 days and measured twice weekly; format: organism-based; details: in vivo, 960 h, time 40 day
Procedure, shortened: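 SCID-beige mice with subcutaneous MGH121-res2 implants were randomized to vehicle or treatment at a mean tumour volume of ~200 mm³. […] Body weight was measured twice weekly, N=6 per group.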

[6] = test system: PC-9; details: Homo sapiens, dose 75.0 mg/kg, route po, time 60.0 day
[7] = test system: BaF3; format: cell-based; details: Mus musculus, dose 10-1000 nM, time 6.0 hrs
[8] = test system: PC-9; details: Homo sapiens, dose 75.0 mg/kg, route po, time 60.0 day; remark: listed apart in the source
[9] = test system: Epidermal growth factor receptor (Homo sapiens), P00533 [UNDEFINED MUTATION]; details: PC-9, dose 500.0 nM, time 48.0 hrs
[10] = test system: PC-9; assay: Anti-tumor activity against EGFR T790M/del19 mutant expressing gefitinib-resistant human PC-9 cells xenografted in Balb-c nu/nu mouse assessed as growth inhibition at 75 mg/kg, po administered for 42 days and measured for 3 times per week in presence of cetuximab; format: functional, organism-based; details: time 42.0 day
[11] = test system: Epidermal growth factor receptor (Homo sapiens), P00533 [UNDEFINED MUTATION]; details: PC-9, dose 500.0 nM, time 48.0 hrs; remark: listed apart in the source
[12] = test system: BaF3; assay: Inhibition of EGFR-T790M/del19 mutant in mouse BaF3 cells assessed as inhibition of ERK phosphorylation at 10 to 1000 nM incubated for 6 hrs by Western blotting analysis; format: cell-based; details: dose 10-1000 nM; procedure, shortened: as §1
[13] = test system: BaF3; format: cell-based; details: Mus musculus, dose 10-1000 nM, time 6.0 hrs; remark: listed apart in the source
[14] = test system: Epidermal growth factor receptor (Homo sapiens), P00533 [UNDEFINED MUTATION]; details: MGH121, dose 500.0 nM, time 6-48 hrs, TDE = time-dependent effect
[15] = test system: NCI-H460; assay: Anticancer activity against human NCI-H460 cells assessed as reduction in cell viability at IC50 concentration incubated for 72 hrs by CellTiter-Glo assay; format: functional, cell-based; procedure, shortened: as §2
[16] = test system: BaF3; details: Mus musculus, dose 30-1000 nM, time 6.0 hrs
[17] = molecular target: Epidermal growth factor receptor (Homo sapiens) (UniProt P00533); details: dose 0.01-10000 nM, time 10.0 min
[18] = test system: Epidermal growth factor receptor (Homo sapiens), P00533 [UNDEFINED MUTATION]; details: PC-9, dose 10-1000 nM
[19] = test system: BaF3; assay: Inhibition of EGFR-del19 mutant in mouse BaF3 cells assessed as inhibition of ERK phosphorylation at 10 to 1000 nM incubated for 6 hrs by Western blotting analysis; format: cell-based; details: dose 10-1000 nM; procedure, shortened: as §1
[20] = test system: PC-9; assay: Inhibition of EGFR T790M/del19 mutant in human PC-9 cells assessed as reduction in EGFR phosphorylation at 10 to 1000 nM by Western blotting analysis; format: cell-based; details: dose 10-1000 nM
[21] = test system: BaF3; format: cell-based; details: Mus musculus, dose 10-1000 nM, time 6.0 hrs; remark: listed apart in the source
[22] = test system: Epidermal growth factor receptor (Homo sapiens), P00533 [UNDEFINED MUTATION]; details: PC-9, dose 500.0 nM, time 48.0 hrs; remark: listed apart in the source
[23] = test system: Epidermal growth factor receptor (Homo sapiens), P00533 [UNDEFINED MUTATION]; details: PC-9, dose 500.0 nM, time 48.0 hrs; remark: listed apart in the source
[24] = test system: BaF3; assay: Inhibition of EGFR-C797S/T790M/del19 mutant in mouse BaF3 cells assessed as reduction in Akt phosphorylation incubated for 6 hrs by Western blotting analysis; format: cell-based
[25] = test system: PC-9; details: Homo sapiens, dose 75.0 mg/kg, route po, time 60.0 day; remark: listed apart in the source
[26] = Toxicity against Balb-c nu/nu mouse xenografted with human PC-9 cells expressing EGFR-C797S/T790M/del19 mutant assessed as change in body weight at 75 mg/kg, po administered for 60 days and measured twice weekly in presence of panitumumab; format: organism-based; details: in vivo, 1440 h, time 60 day
Procedure, shortened: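 Mice bearing subcutaneous PC9 triple-mutant tumours in Balb-c nu/nu hosts were randomized at ~200 mm³. […] Body weights were taken twice weekly, N=6 per group.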

[27] = test system: BaF3; details: Mus musculus, dose 10-1000 nM
[28] = test system: BaF3; format: cell-based; details: Mus musculus, dose 10-1000 nM, time 6.0 hrs; remark: listed apart in the source
[29] = test system: Epidermal growth factor receptor (Homo sapiens), P00533 [UNDEFINED MUTATION]; details: PC-9, dose 500.0 nM, time 48.0 hrs; remark: listed apart in the source
[30] = test system: BaF3; details: Mus musculus, dose 10-1000 nM, time 6.0 hrs
[31] = test system: PC-9; assay: Inhibition of EGFR T790M/del19 mutant in human PC-9 cells assessed as reduction in ERK phosphorylation at 10 to 1000 nM by Western blotting analysis; format: cell-based; details: dose 10-1000 nM
[32] = test system: Epidermal growth factor receptor (Homo sapiens), P00533 [UNDEFINED MUTATION]; details: PC-9, dose 500.0 nM, time 6-48 hrs, TDE = time-dependent effect

Chain of Epidermal growth factor receptor (Homo sapiens), P00533 [UNDEFINED MUTATION] (P00533 whole entry, looked up, stated change not applied): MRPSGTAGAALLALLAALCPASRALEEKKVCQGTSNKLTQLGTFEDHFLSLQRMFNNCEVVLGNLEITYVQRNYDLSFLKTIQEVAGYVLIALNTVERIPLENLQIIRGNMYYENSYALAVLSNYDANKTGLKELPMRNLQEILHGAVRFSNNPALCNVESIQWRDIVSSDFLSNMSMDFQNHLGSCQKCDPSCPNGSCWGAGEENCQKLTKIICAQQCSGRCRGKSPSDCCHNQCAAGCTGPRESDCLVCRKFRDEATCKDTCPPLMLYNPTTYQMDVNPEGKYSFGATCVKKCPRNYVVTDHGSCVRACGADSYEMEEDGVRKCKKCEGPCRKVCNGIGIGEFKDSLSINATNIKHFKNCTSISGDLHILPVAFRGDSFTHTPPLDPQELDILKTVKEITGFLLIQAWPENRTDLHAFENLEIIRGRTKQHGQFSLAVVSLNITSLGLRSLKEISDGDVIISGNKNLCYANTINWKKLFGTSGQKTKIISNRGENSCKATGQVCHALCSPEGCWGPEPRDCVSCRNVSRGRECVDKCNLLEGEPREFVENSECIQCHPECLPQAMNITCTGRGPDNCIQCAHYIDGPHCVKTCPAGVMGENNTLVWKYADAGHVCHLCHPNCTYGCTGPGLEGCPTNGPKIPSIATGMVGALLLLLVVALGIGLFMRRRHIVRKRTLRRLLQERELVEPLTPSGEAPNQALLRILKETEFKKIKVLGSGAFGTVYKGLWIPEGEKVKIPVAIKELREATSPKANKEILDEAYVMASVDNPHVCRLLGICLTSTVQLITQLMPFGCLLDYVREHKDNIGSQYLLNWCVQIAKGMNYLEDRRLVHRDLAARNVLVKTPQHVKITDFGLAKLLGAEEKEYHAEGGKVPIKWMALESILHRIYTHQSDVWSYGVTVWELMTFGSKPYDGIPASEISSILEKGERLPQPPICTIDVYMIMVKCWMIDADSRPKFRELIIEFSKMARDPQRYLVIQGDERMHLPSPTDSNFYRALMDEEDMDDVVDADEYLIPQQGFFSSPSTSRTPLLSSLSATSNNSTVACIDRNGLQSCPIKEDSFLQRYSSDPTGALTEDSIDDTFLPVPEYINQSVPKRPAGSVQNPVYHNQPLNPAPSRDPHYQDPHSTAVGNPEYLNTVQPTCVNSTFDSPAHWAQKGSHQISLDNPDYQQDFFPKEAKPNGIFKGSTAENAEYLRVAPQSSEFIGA
Chain of Epidermal growth factor receptor (Homo sapiens) (P00533 whole entry): as the sequence (P00533 whole entry, looked up, stated change not applied) above

## COc1cc(N2CCC(N3CCN(C)CC3)CC2)ccc1Nc1ncc(Cl)c(Nc2ccccc2P(C)(C)=O)n1 [BRIGATINIB]
[1]
  inhibition: Active
[2]
  Activity: Active
[3]
  Activity: Active
[4]
  inhibition: Active
[5]
  Activity: Non-Toxic
[6]
  inhibition: Active
[7]
  inhibition: Active
[8]
  inhibition: Active
[9]
  inhibition: Active
[10]
  Activity: Active
[11]
  inhibition: Active
[12]
  inhibition: Active
[13]
  inhibition: Active
[14]
  inhibition: Tde
[15]
  Activity: Active
[16]
  inhibition: Active
[17]
  inhibition: Dose-Dependent Effect
[18]
  inhibition: Active
[19]
  inhibition: Active
[20]
  inhibition: Active
[21]
  inhibition: Active
[22]
  inhibition: Active
[23]
  inhibition: Active
[24]
  inhibition: Dose-Dependent Effect
[25]
  inhibition: Active
[26]
  Activity: Non-Toxic
[27]
  inhibition: Dose-Dependent Effect
[28]
  inhibition: Active
[29]
  inhibition: inactive
[30]
  inhibition: Active
[31]
  inhibition: Active
[32]
  inhibition: Tde
